Measurements reported in BindingDB's records for doi:10.1021/jm200203f (Washington University, 2011).

Columns and labels:
[1] = target: D(2) dopamine receptor (Homo sapiens, UniProt P14416); test: Displacement of [125I]IABN from human dopamine D2 long receptor expressed in HEK293 cells after 60 mins by gamma counting
[2] = target: D(3) dopamine receptor (Homo sapiens, UniProt P35462); test: Displacement of [125I]IABN from human dopamine D3 receptor expressed in HEK293 cells after 60 mins by gamma counting
Sequence of D(3) dopamine receptor (P35462 as listed by the source): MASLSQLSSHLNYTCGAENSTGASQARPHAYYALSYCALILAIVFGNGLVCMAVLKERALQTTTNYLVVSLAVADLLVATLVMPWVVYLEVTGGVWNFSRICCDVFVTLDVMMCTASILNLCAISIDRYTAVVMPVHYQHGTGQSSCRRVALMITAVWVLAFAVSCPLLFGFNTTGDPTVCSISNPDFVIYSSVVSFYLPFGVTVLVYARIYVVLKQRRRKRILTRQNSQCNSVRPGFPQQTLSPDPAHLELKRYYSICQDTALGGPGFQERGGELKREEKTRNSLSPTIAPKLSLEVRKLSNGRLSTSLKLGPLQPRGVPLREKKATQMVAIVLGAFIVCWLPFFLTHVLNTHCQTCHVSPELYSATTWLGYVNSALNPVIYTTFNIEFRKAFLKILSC

[3] = target: T1, 5-hydroxytryptamine receptor 1A (Homo sapiens, UniProt P08908); test: Displacement of [3H]8-OH-DPAT from human 5HT1A receptor after 60 mins by liquid scintillation counting
T1 sequence (P08908 whole entry): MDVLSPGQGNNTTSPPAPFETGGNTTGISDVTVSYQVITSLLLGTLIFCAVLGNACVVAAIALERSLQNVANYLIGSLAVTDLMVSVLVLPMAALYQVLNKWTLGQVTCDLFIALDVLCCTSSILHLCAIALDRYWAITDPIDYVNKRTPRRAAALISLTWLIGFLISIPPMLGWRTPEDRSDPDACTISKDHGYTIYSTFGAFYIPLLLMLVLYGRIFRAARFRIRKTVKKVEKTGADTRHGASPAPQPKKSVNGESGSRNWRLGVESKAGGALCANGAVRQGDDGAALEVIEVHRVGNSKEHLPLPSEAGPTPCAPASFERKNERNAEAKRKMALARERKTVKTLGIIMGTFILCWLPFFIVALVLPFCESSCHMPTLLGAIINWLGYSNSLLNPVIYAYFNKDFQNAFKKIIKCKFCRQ
How it was run: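 Inhibitor spanned 0.1 nM–10 µM or 0.01 nM–1 µM; 10 µM WAY-100635 defined nonspecific binding. Cold wash, filtration, scintillation counting; IC50 by nonlinear regression.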

[4] = target: Sigma non-opioid intracellular receptor 1 (Cavia porcellus, UniProt Q60492); test: Displacement of (+)-[3H]pentazocine from sigma 1 receptor in guinea pig brain membrane homogenates after 90 mins by liquid scintillation counting
Sequence of Sigma non-opioid intracellular receptor 1 (Q60492 whole entry): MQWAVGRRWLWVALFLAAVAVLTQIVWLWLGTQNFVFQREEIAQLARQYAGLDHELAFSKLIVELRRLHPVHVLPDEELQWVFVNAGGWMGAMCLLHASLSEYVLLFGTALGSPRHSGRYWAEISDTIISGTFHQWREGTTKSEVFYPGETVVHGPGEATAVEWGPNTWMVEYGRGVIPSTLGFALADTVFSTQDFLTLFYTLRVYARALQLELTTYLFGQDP

[5] = target: T2, Vesicular acetylcholine transporter (Homo sapiens, UniProt Q16572); test: Displacement of (-)-[3H]vesamicol from human VAChT expressed in rat PC12 A123.7 cells after 20 hrs
T2 sequence (Q16572 whole entry): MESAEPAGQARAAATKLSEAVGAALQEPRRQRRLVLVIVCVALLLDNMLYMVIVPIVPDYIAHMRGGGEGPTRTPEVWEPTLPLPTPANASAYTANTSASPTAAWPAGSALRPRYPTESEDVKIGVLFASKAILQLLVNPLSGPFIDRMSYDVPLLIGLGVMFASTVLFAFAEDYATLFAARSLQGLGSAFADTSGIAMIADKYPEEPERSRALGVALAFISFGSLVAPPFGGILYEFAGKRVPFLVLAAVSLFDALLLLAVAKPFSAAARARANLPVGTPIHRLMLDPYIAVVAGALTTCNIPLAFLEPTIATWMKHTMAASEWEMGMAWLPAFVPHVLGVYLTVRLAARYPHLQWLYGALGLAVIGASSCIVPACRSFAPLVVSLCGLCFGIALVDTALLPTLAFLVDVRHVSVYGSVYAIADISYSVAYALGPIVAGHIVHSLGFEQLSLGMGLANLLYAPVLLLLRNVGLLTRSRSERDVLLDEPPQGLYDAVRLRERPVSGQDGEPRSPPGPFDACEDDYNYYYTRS

Sequence of D(2) dopamine receptor (P14416 whole entry): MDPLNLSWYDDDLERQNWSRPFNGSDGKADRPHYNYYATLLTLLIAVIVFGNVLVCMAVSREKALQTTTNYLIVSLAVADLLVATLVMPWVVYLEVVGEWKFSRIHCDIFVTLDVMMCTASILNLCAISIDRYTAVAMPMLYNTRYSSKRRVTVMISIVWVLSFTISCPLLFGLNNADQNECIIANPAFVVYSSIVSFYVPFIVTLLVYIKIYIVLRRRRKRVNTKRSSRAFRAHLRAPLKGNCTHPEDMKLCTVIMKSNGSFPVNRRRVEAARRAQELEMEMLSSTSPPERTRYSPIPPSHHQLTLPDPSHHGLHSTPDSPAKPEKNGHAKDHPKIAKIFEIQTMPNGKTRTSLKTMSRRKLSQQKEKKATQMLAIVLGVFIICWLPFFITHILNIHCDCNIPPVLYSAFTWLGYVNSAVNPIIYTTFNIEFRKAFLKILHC

Ki [1] [nM]	Ki [2] [nM]	Ki [3] [nM]	Ki [4] [nM]	SMILES	Ki [5] [nM]
1350	> 20000	2540	0.48	O=C(c1ccc(F)cc1)C1CCN([C@H]2CCN(Cc3ccc(F)cc3)C[C@@H]2O)CC1	
			3140	O=C(c1ccc(F)cc1)C1CCN([C@H]2CCN(C(=O)c3ccc(F)cc3)C[C@@H]2O)CC1	3600

The next lines start with the molecule.

SMILES	Ki [1] [nM]	Ki [2] [nM]	Ki [3] [nM]	Ki [4] [nM]	Ki [5] [nM]
COc1ccc(C(=O)C2CCN([C@H]3CCN(Cc4ccc(F)cc4)C[C@@H]3O)CC2)cc1	1490	> 15000			
O=C(c1ccc(F)cc1)C1CCN([C@H]2CN(Cc3cccnc3)CC[C@@H]2O)CC1				1160	237
COc1ccc(C(=O)C2CCN([C@H]3CN(Cc4ccccc4)CC[C@@H]3O)CC2)cc1				208	36
COc1ccc(C(=O)C2CCN([C@H]3CN(Cc4cccnc4)CC[C@@H]3O)CC2)cc1				2220	107
